The term IC50 denotes the concentration that inhibits the measured activity by half. For orientation: bioavailability means the share of a dose that reaches the circulation, judged against a reference dose that is usually intravenous. Broadly, the half-life is how long it takes for the measured level to halve. Broadly, the Cmax is the peak of the concentration-time curve. One may read the NOAEL as the highest tested level that showed no adverse finding. One may read the clearance as the rate of elimination divided by the concentration.

Active and inactive are the calls of the source. The calls are words filed in the database; no cut-off is given here. A value given as a limit tells only on which side of the number the result lay.

For data set [1], the target named is Dipeptidyl peptidase 9 (Homo sapiens, UniProt Q86TI2). As to the kind of experiment: Inhibition of DPP9.
In data set [2] the test system is Rattus norvegicus. In words: In vivo inhibition of DPP4 in Zucker fatty rat plasma assessed as AMC production at 3 mg/kg, po after 3 hrs by fluorescence microplate reader analysis. Further details: dose 3 mg/kg. Type of data set: functional, organism-based. The essentials: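 Male Zucker fatty rats, 9 weeks old, fasted 24 h and kept fasted to 12 h post-dose; test compound solution given by oral gavage at 1.0 or 3.0 mg/kg. Blood sampled at -0.5 h and 0.25–24 h. Plasma DPP-4 measured as AMC release from Gly-Pro-MCA (100 µmol/L working solution), pH 7.8 HEPES buffer, Ex 380/Em 460 nm for 3 min, AMC calibration, duplicates; n = 4–5.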

A short description of data set [3]: Oral bioavailability in monkey at 3 mg/kg, po. Type of data set: ADME, organism-based, Macaca mulatta. To be noted: rhesus monkey, in vivo.
Data set [4] has as its target T1, Cytochrome P450 2C8 (Homo sapiens, UniProt P10632).
T1 sequence (P10632 whole entry): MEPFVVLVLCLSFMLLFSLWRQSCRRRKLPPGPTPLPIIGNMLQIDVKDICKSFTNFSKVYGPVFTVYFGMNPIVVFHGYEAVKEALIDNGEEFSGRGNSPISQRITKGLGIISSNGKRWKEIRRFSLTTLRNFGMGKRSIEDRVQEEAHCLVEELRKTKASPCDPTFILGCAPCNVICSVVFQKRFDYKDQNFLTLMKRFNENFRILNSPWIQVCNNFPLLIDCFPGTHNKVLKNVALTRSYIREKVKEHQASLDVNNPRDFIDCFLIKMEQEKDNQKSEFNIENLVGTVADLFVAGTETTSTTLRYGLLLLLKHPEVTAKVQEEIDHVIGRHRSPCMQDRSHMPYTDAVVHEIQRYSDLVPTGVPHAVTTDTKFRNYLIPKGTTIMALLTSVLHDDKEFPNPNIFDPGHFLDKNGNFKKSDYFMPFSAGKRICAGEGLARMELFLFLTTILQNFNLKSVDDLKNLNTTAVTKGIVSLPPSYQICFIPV
In words: Inhibition of CYP2C8. It counts as ADME.

A short description of data set [5]: Half life in rat at 1 mg/kg, iv. Type of data set: ADME, organism-based. Further details: dose 1 mg/kg, route intravenous. To be noted: in vivo.
Data set [6] has as its target T2, Prolyl endopeptidase FAP (Homo sapiens, UniProt Q12884).
T2 sequence (Q12884 whole entry): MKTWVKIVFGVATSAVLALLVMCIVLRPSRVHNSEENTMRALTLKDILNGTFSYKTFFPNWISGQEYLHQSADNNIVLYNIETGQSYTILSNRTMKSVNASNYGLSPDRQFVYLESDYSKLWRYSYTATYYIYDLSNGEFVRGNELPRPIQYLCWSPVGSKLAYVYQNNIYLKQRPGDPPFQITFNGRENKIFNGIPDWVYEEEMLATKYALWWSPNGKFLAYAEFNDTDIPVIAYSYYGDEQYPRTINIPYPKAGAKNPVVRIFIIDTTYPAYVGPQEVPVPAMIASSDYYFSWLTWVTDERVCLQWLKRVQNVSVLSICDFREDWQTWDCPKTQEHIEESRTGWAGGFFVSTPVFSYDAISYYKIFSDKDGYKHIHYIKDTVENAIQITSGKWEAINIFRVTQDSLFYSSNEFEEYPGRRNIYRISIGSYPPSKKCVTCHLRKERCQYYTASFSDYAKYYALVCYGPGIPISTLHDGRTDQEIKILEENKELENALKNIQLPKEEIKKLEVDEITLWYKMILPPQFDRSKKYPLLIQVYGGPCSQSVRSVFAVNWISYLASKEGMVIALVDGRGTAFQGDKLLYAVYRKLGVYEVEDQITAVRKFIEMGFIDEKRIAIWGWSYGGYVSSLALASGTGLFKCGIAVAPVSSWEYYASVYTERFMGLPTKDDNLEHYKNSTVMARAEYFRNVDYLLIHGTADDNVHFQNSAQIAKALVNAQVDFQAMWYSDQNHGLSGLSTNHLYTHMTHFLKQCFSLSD
As to the kind of experiment: Inhibition of FAPalpha.

Data set [7] can be described thus: Cmax in Zucker fatty rat at 3 mg/kg, po after 3 hrs. Type of data set: ADME, organism-based. On the set-up: dose 3 mg/kg, route oral. To be noted: in vivo.
Data set [8] deals with T3, Muscarinic acetylcholine receptor M2 (Homo sapiens, UniProt P08172).
T3 sequence (P08172 whole entry): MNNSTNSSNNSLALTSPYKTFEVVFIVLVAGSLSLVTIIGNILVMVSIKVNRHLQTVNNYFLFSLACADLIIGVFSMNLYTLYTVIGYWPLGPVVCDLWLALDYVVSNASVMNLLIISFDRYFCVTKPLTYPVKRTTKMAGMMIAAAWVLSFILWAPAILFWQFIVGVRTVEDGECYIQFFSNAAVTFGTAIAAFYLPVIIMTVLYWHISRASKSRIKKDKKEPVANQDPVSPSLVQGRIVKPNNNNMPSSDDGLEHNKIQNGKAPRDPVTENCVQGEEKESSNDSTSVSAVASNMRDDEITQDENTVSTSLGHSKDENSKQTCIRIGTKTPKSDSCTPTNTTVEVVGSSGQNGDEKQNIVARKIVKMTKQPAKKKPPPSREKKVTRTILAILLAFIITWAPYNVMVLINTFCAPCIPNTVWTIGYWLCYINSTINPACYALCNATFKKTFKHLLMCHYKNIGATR
As to the kind of experiment: Binding affinity to muscarinic receptor 2.

Data set [9] deals with Dipeptidyl peptidase 8 (Homo sapiens, UniProt Q6V1X1). In words: Inhibition of DPP8.
Data set [10] in a line: Toxicity in rat assessed as organ toxicity after 2 weeks repeated dosage. Type of data set: organism-based. To be noted: in vivo. The method in brief:
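2-week repeated-dose toxicity study; rats n = 5 per sex, monkeys n = 1 per sex.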

The nature of data set [11]: Half life in dog at 1 mg/kg, iv. Type of data set: ADME, organism-based, Canis lupus familiaris. On the set-up: dose 1 mg/kg, route intravenous. To be noted: in vivo.
Data set [12] in a line: Plasma protein binding in monkey. It counts as ADME, cell-free, Macaca mulatta. To be noted: rhesus monkey, read-out: PPB (converted).
The subject of data set [13] is Salmonella typhimurium. As to the kind of experiment: Genotoxicity in Salmonella Typhimurium by Ames test. Type of data set: toxicity, organism-based. The conditions noted are these: salmonella enterica subsp. enterica serovar typhimurium. On the technique in general: In the Ames test, an excess of revertant colonies over the control signals mutagenicity.
Data set [14] addresses Xaa-Pro aminopeptidase 2 (Homo sapiens, UniProt O43895). In words: Inhibition of aminopeptidase P.
The nature of data set [15]: Oral bioavailability in dog at 3 mg/kg, po. Type of data set: ADME, organism-based, Canis lupus familiaris. The conditions noted are these: in vivo.
For data set [16], the target named is T4, Cytochrome P450 1A2 (Homo sapiens, UniProt P05177).
T4 sequence (P05177 whole entry): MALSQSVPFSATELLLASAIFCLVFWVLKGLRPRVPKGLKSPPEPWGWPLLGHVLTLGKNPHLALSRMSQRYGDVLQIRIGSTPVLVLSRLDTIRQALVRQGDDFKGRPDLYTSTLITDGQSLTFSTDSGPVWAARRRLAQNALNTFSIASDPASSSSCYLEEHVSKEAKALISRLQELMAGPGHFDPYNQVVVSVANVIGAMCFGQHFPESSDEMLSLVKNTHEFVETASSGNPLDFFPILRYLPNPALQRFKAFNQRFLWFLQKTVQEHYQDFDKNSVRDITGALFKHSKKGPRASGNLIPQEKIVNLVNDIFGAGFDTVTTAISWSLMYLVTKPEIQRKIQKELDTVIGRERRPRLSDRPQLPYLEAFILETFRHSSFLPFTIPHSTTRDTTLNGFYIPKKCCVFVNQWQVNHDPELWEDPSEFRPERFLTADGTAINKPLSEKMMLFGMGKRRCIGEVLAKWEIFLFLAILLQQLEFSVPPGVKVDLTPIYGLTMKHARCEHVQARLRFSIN
As to the kind of experiment: Inhibition of CYP1A2. It counts as ADME.

Data set [17] can be described thus: Clearance in monkey at 1 mg/kg, iv. Type of data set: ADME, organism-based, Macaca mulatta. On the set-up: dose 1 mg/kg, route intravenous. To be noted: rhesus monkey, in vivo.

Xaa-Pro aminopeptidase 2, sequence (O43895 whole entry): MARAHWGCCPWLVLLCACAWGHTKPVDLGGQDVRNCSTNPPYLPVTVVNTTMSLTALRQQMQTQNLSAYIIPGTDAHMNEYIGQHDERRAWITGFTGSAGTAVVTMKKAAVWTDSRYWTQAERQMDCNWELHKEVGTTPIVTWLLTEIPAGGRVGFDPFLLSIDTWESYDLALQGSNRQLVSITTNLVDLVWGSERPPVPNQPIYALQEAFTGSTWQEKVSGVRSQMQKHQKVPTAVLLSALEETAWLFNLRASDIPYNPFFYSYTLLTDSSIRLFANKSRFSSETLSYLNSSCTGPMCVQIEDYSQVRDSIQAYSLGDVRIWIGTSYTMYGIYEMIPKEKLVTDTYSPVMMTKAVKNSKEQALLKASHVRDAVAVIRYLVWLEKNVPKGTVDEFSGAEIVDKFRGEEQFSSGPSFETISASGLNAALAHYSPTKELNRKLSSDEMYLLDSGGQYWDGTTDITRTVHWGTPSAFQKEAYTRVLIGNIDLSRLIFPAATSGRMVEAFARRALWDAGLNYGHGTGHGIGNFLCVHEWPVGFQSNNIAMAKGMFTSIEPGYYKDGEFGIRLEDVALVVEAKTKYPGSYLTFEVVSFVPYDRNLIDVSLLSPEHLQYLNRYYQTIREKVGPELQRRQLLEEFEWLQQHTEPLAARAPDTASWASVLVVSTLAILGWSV
Dipeptidyl peptidase 8, sequence (Q6V1X1 whole entry): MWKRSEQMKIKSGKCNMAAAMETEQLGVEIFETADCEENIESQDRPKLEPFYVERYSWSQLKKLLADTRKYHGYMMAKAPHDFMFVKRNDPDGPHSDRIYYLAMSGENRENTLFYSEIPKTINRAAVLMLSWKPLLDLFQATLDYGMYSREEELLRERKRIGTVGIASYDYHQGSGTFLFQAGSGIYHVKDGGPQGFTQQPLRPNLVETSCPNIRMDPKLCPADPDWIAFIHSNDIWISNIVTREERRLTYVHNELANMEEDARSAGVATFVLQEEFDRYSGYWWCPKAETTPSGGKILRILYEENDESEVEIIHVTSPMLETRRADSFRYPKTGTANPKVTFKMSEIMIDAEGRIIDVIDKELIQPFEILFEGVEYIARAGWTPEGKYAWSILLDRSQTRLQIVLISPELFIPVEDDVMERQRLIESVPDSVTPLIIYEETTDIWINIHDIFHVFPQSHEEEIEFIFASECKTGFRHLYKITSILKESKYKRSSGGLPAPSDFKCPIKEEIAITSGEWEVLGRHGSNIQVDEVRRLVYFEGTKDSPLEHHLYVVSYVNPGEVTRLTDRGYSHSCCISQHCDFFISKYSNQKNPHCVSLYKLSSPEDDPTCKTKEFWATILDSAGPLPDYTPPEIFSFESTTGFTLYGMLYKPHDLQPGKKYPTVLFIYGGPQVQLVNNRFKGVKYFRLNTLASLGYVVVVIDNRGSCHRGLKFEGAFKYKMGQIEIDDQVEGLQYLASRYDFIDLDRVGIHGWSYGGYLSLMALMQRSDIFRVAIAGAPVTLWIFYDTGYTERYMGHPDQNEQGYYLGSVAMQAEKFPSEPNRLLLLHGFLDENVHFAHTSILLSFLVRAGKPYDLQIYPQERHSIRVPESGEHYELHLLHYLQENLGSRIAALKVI
Dipeptidyl peptidase 9, sequence (Q86TI2 whole entry): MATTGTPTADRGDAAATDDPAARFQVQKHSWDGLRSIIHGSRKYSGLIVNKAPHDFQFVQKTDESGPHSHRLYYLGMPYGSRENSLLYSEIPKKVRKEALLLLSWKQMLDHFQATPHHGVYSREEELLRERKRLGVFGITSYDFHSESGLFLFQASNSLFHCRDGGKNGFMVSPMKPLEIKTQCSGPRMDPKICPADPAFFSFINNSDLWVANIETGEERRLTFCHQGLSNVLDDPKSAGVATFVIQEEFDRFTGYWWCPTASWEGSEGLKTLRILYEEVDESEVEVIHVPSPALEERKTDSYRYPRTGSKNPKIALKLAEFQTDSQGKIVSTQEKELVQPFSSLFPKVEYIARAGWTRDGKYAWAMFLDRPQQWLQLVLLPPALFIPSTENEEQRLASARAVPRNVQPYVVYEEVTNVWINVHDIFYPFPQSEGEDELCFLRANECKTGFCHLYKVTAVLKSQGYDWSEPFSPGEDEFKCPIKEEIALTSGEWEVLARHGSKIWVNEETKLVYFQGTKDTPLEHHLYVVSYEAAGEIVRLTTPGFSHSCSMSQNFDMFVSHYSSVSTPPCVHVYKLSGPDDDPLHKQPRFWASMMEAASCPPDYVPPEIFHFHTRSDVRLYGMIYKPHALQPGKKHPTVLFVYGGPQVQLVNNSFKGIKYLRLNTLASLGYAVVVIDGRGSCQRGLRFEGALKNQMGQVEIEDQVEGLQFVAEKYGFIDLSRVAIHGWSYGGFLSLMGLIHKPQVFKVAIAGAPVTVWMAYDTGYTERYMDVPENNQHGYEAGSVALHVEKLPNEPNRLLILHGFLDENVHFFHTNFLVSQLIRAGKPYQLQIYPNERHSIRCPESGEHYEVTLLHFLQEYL

For the compound `Cn1c(=O)c2c(cc(N3CCC[C@@](C)(N)C3)n2Cc2cc(F)ccc2C#N)n(C)c1=O`, the IC50 is over 50 µM in data set [1]; over 50 µM in data set [4]; over 50 µM in data set [6]; over 10 µM in [8]; over 50 µM in [9]; over 50 µM in data set [14]. For the same compound, the IC50 in data set [16] is over 50 µM. Moreover, the inhibition entry in data set [2] was “Active”. Besides, the bioavailability amounted to 38% in data set [3] and 91% in data set [15]. In addition, the half-life is 4.1 h in data set [5] and 3.1 h in data set [11]. Moreover, the Cmax in [7] came to 309 ng/mL. Moreover, the no-observed-adverse-effect level (NOAEL) at 336 h in [10] worked out at 60 mg/kg/day. Besides, the fraction unbound in data set [12] is 0.31. Besides, the Activity result in [13] is on record as “Non-toxic”. The compound also yielded a clearance in [17] of 38 mL/min/kg.

Values taken from ChEMBL document CHEMBL1817578, “2-({6-[(3R)-3-amino-3-methylpiperidine-1-yl]-1,3-dimethyl-2,4-dioxo-1,2,3,4-tetrahydro-5H-pyrrolo[3,2-d]pyrimidine-5-yl}methyl)-4-fluorobenzonitrile (DSR-12727): a potent, orally active dipeptidyl peptidase IV inhibitor without mechanism-based inactivation of CYP3A” (Bioorg Med Chem, 2011).
